Pf gamet viab: late stage P. falciparum gametocyte viability inhibitors, primary screen, ATP luminescence, HTS; 0.065% of 150,000 active; P. falciparum stage V gametocytes, 24 h; inhibition, % at 10.9 µM; AID 743093, 2013;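 active means inhibition above the mean plus 3 SD of compounds within the control limits, set per campaign, cut at about 38% in these data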;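 further: 0% = DMSO wells and 100% = medium only without gametocytes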
Wee1 degr inh: Wee1 degradation inhibitors, primary screen, cell-based, HeLa, Wee1K328M-luciferase, luminescence; 1.2% of 220,000 active; Wee1-like protein kinase (Homo sapiens), P30291; HeLa Luc-Wee1K328M stability; 100% = proteasome inhibitor MG132 effect; reporter increase, % at 5 µM;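 active means activation above the mean of all tested compounds plus 3 SD, set per screening run, cut at about 8.8% in these data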;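 further: cells exposed to compound for 20 h before luminescence read; 0% = DMSO alone and 100% = MG132 at 30 µM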
TNF necrop inh: inhibitors of TNF-alpha triggered necroptosis, primary screen, cell-based, Jurkat FADD-/-, single concentration; activation (protection from cell death), % at 10 µM; Jurkat FADD-/- TNF necroptosis rescue, ATP luminescence, 24 h; 0 = TNF only, 100 = no-TNF cells; 0.068% of 220,000 active;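 active means activation, meaning protection from cell death, of at least 50% relative to plate controls; inactive means activation below 50%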;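 further: necroptosis triggered by 40 ng/mL TNF-alpha added together with compound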
L929 necroptosis: inhibitors of zVAD-triggered necroptosis, primary screen, L929 cells; L929 zVAD necroptosis rescue, ATP luminescence, 24 h; with zVAD 60 µM; 0.38% of 220,000 active; viability rescue, % at 10 µM;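 active means activation, scaled between plate controls, above about 75%, limit read from the data; inactive means activation under that limit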;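 further: 0% = zVAD with DMSO and 100% = DMSO alone without zVAD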
Mdm2 ligase inh: MDM2-luciferase reporter signal enhancers, primary screen, MDM2 E3 ligase inhibitor project, cell-based, luminescence, 1536-well | E3 ubiquitin-protein ligase Mdm2 (Homo sapiens), Q00987 | cell-based MDM2 ubiquitination luciferase reporter, 2 h; 0 = plate control, 100 = twice control, blank-subtracted | signal enhancement, % at 5 µM | 0.11% of 210,000 active;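 active means signal enhancement of 30% or more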;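 further: luminescence tracks abundance of the self-degrading MDM2-luciferase fusion protein; higher signal means inhibition of MDM2 E3 ligase activity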
Target sequence (Q00987 whole entry, looked up, the tested form may be a part): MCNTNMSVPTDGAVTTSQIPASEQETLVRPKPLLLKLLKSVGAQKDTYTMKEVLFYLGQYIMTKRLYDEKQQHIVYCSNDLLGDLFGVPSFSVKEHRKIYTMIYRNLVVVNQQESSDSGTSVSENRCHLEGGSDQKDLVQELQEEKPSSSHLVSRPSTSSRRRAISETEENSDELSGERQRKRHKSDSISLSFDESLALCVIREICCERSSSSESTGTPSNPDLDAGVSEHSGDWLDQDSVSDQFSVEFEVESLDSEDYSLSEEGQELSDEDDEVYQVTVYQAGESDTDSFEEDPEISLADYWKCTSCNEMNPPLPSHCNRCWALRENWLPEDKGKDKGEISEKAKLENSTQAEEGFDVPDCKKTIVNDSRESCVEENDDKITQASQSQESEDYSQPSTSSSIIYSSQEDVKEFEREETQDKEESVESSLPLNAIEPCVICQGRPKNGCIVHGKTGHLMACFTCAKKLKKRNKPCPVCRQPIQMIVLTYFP
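Timing – 2 h compound exposure at 37 °C · Assay system – mammalian cells stably expressing self-ubiquitinating, self-degrading MDM2 E3–luciferase fusion · Amount – 2000 cells seeded into each well · Measure – % luminescence enhancement versus blank-corrected plate control mean · Measured by – SteadyLite luminescence, 15 min reagent step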
Wee1 stab conf: Wee1 degradation inhibitors, confirmation, cell-based, HeLa, Wee1K328M-luciferase, luminescence, triplicate | HeLa Luc-Wee1K328M degradation; vehicle 0%, proteasome-blocked wells 100% | activation, % at 5 µM | shares compounds with Wee1 degr inh | 4% of 1,100 active | AID 1410, 2008; in the data active means activation above about 8.9%
* hit, by the source's call; x = no result given. Hits are enriched below; roughly 1.6% of the tested compounds scored in any of these assays.

SMILES | Pf gamet viab | Wee1 degr inh | TNF necrop inh | L929 necroptosis | Mdm2 ligase inh | Wee1 stab conf
Cc1ccc(NC(=O)COC(=O)[C@H](C)N2C(=O)C3CC=CCC3C2=O)cc1S(=O)(=O)N(C)C (some centres undefined) | 1 | 14* | 0 | 1 | -18 | 4
COc1ccc(OC)c(S(=O)(=O)N2CCNCC2)c1 | 8 | -2 | 0 | 1 | x | x
CCOC(=O)/C(=C/c1ccc(Cl)cc1)NC(=O)c1ccco1 | x | -2 | 2 | 2 | 1 | x
CC(c1ccccc1)n1cc(C(=O)NCC2COc3ccccc3O2)nn1 (centres undefined) | x | 15* | 1 | 0 | -13 | 3
Cc1ccc(OCCCC(=O)Nc2nccs2)cc1 | 16 | 1 | -1 | 0 | -7 | x
Cc1cc(NC(=O)COC(=O)C(Cc2ccccc2)NC(=O)c2ccco2)no1 (centres undefined) | x | 21* | 7 | 1 | -31 | -2
O=C(N/N=C/C(Br)=C/c1ccccc1)NC1CCCCC1 | -10 | 2 | -1 | 54 | x | x
Cc1ncc([N+](=O)[O-])n1CC(=O)NCCc1ccccc1 | x | 2 | 0 | 1 | -19 | x
CC1(C)Cc2c(C#N)c(NCCO)nc(-c3ccco3)c2CO1 | -10 | 18* | -2 | 1 | 1 | 1
Fc1ccc(CSc2ccc(-c3ccco3)nn2)cc1 | -1 | 12* | 2 | 0 | -14 | 7
Cc1ccc(C(=O)Nc2nc(=O)n(C(=O)c3ccccc3C)s2)cc1 | -1 | 1 | -3 | 0 | -2 | x
C=CCNc1nc(C(=O)OCC)nc2ccccc12 | -16 | -2 | 0 | 1 | -18 | x
O=C(NC1CCCCC1)c1cc(Cl)ccc1[N+](=O)[O-] | 13 | 16* | 2 | 0 | -6 | 0
CC(C)(C)NC(=O)/C(=C/c1ccccc1F)NC(=O)c1ccc([N+](=O)[O-])cc1 | -25 | 15* | 1 | 1 | -11 | 2
Cc1cccc(C(=O)Oc2ccccc2C(=O)N2CCOCC2)c1 | 21 | -1 | 0 | 0 | 10 | x
O=C(CSc1nnc(-c2ccncc2)n1CCc1ccccc1)N1CCCC1 | x | 12* | 2 | -1 | x | 4
CC(=O)Nc1ccc2nc3ccccc3nc2c1 | -12 | 24* | 0 | 2 | -5 | -1
Cc1ccnc(NC(c2cccnc2)c2ccc3cccnc3c2O)c1 (centres undefined) | -3 | -1 | -6 | -1 | -1 | x
OC1CCN(c2c3c(nc4cc(-c5cccc(F)c5)nn24)CCCC3)CC1 | 11 | 2 | 1 | 13 | -13 | x
COc1ccc(-c2cc(=O)oc3c(C)c(O)c(CN(C)C)cc23)cc1 | 11 | 0 | 1 | 0 | -20 | x
O=C(Cc1ccccc1)Nc1ccccc1N1CCOCC1 | 7 | 21* | -2 | 0 | -6 | 1
COC(=O)CNC(=O)CCc1nnc(C2(c3ccc(Cl)cc3)CCC2)o1 | 2 | 0 | 0 | 5 | 3 | x
CCCCSc1nnc(-c2cc(Br)ccc2N)c(=O)[nH]1 | -12 | 3 | -2 | 1 | -13 | x
Cc1ccc(C)c(S(=O)(=O)N2CCN(CC(=O)Nc3sccc3C#N)CC2)c1 | x | 14* | 3 | 0 | -5 | 2
CCOC(=O)C1=C(c2ccccc2)O/C(=C(/C#N)C(F)(F)F)S1 | x | 24* | -12 | 0 | 68* | 87*
SMILES | Pf gamet viab | Wee1 degr inh | TNF necrop inh | L929 necroptosis | Mdm2 ligase inh | Wee1 stab conf
CC1(C)Cc2nc3sc4c(SCC(=O)NCc5ccccc5)ncnc4c3cc2CO1 | x | 13* | -9 | -1 | -18 | 0
CC(=O)Nc1nonc1NC(=O)CSc1ncn[nH]1 | -6 | -4 | 0 | 0 | -17 | x
Cc1ccc2nc(SCC(=O)NCC3CCCO3)c(C#N)cc2c1 (centres undefined) | x | 12* | -2 | 0 | -9 | 3
COC(=O)C1CCN(C(=O)CN2C(=O)NC(CCc3ccccc3)C2=O)CC1 (centres undefined) | 4 | -4 | 0 | 0 | -10 | x
Cc1nn(-c2ccc(F)cc2)c(C)c1NS(=O)(=O)c1ccc2ccccc2c1 | x | 6 | 0 | 0 | -1 | x
COc1ccc(/C=C/C(=O)c2ccccn2)cc1 | 3 | 12* | 1 | 0 | 10 | -1
O=C(O)Cc1ccc(N=Cc2c(O)ccc3ccccc23)cc1 | 12 | 1 | -3 | 1 | -8 | x
CCc1nnc(NC(=O)CSc2ncnc3scc(-c4ccc(C)cc4)c23)s1 | 12 | 1 | 2 | 0 | 1 | x
CCCCn1c(-c2ccncc2)nc2c1c(=O)[nH]c(=O)n2CC(C)C | x | -3 | 0 | 0 | -5 | x
COc1ccc2c(CC(=O)N3CCN(S(=O)(=O)c4cccs4)CC3)coc2c1 | x | 0 | 1 | 0 | -9 | x
Cn1c(SCC2CCCO2)nnc1-c1ccc([N+](=O)[O-])cc1 (centres undefined) | 17 | 13* | 1 | 0 | -11 | 5
CNC(=O)c1c(Cl)cnn1-c1ccc(F)cc1 | x | 13* | 0 | 1 | -6 | 3
Cn1c(=O)c2c(nc(N/N=C/c3cccs3)n2Cc2ccccc2)n(C)c1=O | -6 | -1 | -5 | 7 | -6 | x
C=CCN(c1ccccc1)S(=O)(=O)c1cccc(C(=O)OCC(=O)NCCOC)c1 | 9 | -1 | 0 | 0 | x | x
O=C(N/N=C/c1cc(Br)c(O)c(Br)c1)c1cccc(C(F)(F)F)c1 | 3 | 12* | 3 | 2 | -2 | 2
Cc1ccc(NC(=O)c2cc3c(s2)CCCC3)cc1 | 19 | 16* | 0 | 4 | -7 | 2
CCc1cccc(CC)c1N(COC)C(=O)Cn1ccccc1=N | x | 13* | 2 | 0 | -2 | -2
Cc1ccc(O)c(-c2cc3ccccc3[nH]2)c1 | 9 | 11* | -3 | -1 | 19 | 0
CCOc1cc(C=O)ccc1OCC(N)=O | x | 3 | 0 | 24 | -10 | x
O=C(Nc1cccc(Br)c1)c1ccc(OC2CSC2)cc1 | x | 14* | 1 | 65 | -2 | 1
COc1ccc(C(=O)NNC(=S)NC(=O)c2ccco2)cc1 | 16 | 2 | -8 | 0 | -20 | x
CC(C)(C)NC(=O)CC1C(=O)NCCN1Cc1c(F)cccc1Cl (centres undefined) | -1 | -4 | 0 | 0 | 11 | x
O=C(Nc1cccnc1)c1ccco1 | x | -1 | 0 | 0 | -4 | x
Cc1nnc(C)c2c(C)n(C(c3ccccc3)c3ccccc3)c(C)c12 | x | 0 | 1 | 0 | -16 | x
